Test [1] has as its target T1, Neuromedin-K receptor (Homo sapiens, UniProt P29371).
T1 sequence (P29371 whole entry): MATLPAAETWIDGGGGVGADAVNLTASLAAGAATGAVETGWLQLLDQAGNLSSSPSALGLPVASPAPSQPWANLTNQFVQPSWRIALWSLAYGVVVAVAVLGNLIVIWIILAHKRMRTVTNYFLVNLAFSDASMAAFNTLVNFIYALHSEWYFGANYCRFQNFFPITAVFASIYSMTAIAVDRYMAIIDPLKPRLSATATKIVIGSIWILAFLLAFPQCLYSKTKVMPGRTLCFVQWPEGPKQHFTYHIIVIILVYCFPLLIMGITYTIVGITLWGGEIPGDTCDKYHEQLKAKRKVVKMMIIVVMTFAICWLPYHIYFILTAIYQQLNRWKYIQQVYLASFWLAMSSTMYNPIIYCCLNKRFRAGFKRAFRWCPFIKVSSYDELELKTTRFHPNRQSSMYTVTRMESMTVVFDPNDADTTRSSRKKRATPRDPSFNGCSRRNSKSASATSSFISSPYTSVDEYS
The experiment in a line: Antagonist activity at wild type human NK3 receptor expressed in HEK293 cells assessed as inhibition of [MePhe7]NKB-induced accumulation of [3H]inositol phosphate. The class given is functional, cell-based. The conditions noted are these: read-out: pA2 (converted). In outline: (§1)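 HEK293 cells transiently transfected with NK3 receptor, labeled with myo-[³H]-inositol and assayed 48 h post-transfection in HBSS/HEPES pH 7.4 with 8 mM LiCl. Fixed antagonist concentrations were preincubated 20 min at 37 °C, then [MePhe⁷]NKB (0.1 nM–10 μM) was added for 45 min at 37 °C. [³H]IP was captured on yttrium silicate beads. Agonist EC50 shifts gave dose ratios for Schild regression. Six curves from three transfections.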

Test [2] has as its target T2, Neuromedin-K receptor (Cavia porcellus, UniProt P30098). The experiment in a line: Antagonist activity at […] guinea pig NK3 receptor A1142.58T mutant expressed in HEK293 cells assessed as inhibition of [MePhe7]NKB-induced accumulation of [3H]inositol phosphate. Type of test: functional, cell-based. In outline:
as §1

The target in test [3] is T1, Neuromedin-K receptor. The experiment in a line: Displacement of [3H]osanetant from human recombinant NK3 receptor expressed in HEK293 cells. The class given is cell-based. In short, it runs like this: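 Membranes from transiently transfected HEK293 cells (5 μg protein/well) in 50 mM Tris-HCl, 4 mM MnCl2, 1 μM phosphoramidon, 0.1% BSA, pH 7.4. […] Nonspecific binding defined with 10 μM competitor. Filtered on GF/C. Ki by Cheng-Prusoff; three experiments in duplicate.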
Background: Displacement assays read how much labelled ligand stays bound in the presence of the test substance.

Test [4] deals with T3, Substance-K receptor (Homo sapiens, UniProt P21452).
T3 sequence (P21452 whole entry): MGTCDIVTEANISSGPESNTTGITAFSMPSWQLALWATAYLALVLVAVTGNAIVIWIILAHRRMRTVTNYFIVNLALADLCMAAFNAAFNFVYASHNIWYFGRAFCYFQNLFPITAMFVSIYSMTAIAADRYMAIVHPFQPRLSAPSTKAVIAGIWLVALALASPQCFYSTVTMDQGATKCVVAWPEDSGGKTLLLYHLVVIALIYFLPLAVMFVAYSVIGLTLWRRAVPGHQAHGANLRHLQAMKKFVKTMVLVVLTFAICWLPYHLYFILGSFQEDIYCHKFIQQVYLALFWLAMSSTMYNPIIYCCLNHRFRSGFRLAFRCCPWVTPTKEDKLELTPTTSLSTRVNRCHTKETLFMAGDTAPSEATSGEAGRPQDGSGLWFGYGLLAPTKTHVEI
The experiment in a line: Displacement of [3H]SR48968 from human recombinant NK2 receptor expressed in HEK293 cells. Type of test: cell-based. In short, it runs like this:
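hNK2 membranes from transient HEK293 (2.5 μg protein/well) in 50 mM Tris-HCl, 3 mM MnCl2, 4 μg/mL chymostatin, 0.04% BSA, pH 7.4. Incubated with 0.32 nM [³H]SR 48968 plus 10 inhibitor concentrations (0.0003–10 μM) for 75 min at RT. Ki by Cheng-Prusoff; three experiments in duplicate.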

For test [5], the target named is T4, Neuromedin-K receptor (Cavia porcellus, UniProt P30098).
T4 sequence (P30098 whole entry): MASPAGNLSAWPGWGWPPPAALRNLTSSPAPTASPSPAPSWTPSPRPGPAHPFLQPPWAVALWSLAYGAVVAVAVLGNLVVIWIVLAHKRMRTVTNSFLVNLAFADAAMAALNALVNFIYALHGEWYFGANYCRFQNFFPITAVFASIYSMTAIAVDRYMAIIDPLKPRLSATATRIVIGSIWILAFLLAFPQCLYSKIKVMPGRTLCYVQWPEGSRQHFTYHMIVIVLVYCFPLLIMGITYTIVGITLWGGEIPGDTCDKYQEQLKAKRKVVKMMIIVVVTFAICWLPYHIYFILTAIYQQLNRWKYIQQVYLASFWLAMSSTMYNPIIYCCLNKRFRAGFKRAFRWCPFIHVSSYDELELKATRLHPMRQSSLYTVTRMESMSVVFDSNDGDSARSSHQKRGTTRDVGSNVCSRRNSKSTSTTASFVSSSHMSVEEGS
The experiment in a line: Antagonist activity at wild type guinea pig NK3 receptor expressed in HEK293 cells assessed as inhibition of [MePhe7]NKB-induced accumulation of [3H]inositol phosphate. Particulars: read-out: pA2 (converted). The class given is functional, cell-based. In outline: as §1

Another test deals with Substance-P receptor (Homo sapiens, UniProt P25103). The experiment in a line: Displacement of [3H]substance P from human recombinant NK1 receptor expressed in HEK293 cells. The class given is cell-based. In short, it runs like this:
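hNK1 membranes from transient HEK293 (2.5 μg protein/well) in 50 mM HEPES, 3 mM MnCl2, 2 μM phosphoramidon, 16.8 μM leupeptin, 0.04% BSA, pH 7.4. Incubated with 0.6 nM [³H]substance P plus 10 inhibitor concentrations (0.0003–10 μM) for 75 min at RT. Nonspecific binding defined with 10 μM CP-96,345. Ki by Cheng-Prusoff; three experiments in duplicate.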

The target in test [6] is T2, Neuromedin-K receptor. The experiment in a line: Displacement of [3H]osanetant from guinea pig recombinant NK3 receptor A1142.58T expressed in HEK293 cells. The class given is cell-based. In outline:
(§2)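 Membranes from transiently transfected HEK293 cells (5 μg protein/well) in 50 mM Tris-HCl, 4 mM MnCl2, 1 μM phosphoramidon, 0.1% BSA, pH 7.4. Nonspecific binding defined with 10 μM competitor. Filtered on GF/C. Ki by Cheng-Prusoff; three experiments in duplicate.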

Test [7] concerns the target T4, Neuromedin-K receptor. The experiment in a line: Displacement of [3H]osanetant from guinea pig recombinant NK3 receptor expressed in HEK293 cells. Type of test: cell-based. In outline:
as §2

For test [8], the target named is T5, Neuromedin-K receptor (Cavia porcellus) (UniProt P30098).
T5 sequence (whole entry): T4 sequence (P30098 whole entry)
The conditions noted are these: HEK293.

The test system of test [9] is Neurokinin 3 receptor (Cavia porcellus). The experiment in a line: Equilibrium binding affinity to guinea pig NK3 receptor A1142.58T mutant expressed in HEK293 cells.
In test [10] the target is T6, Neuromedin-K receptor (Homo sapiens) (UniProt P29371).
T6 sequence (whole entry): T1 sequence (P29371 whole entry)
Particulars: HEK293.

The target in test [11] is T6, Neuromedin-K receptor (Homo sapiens). Particulars: HEK293. This is another data set of the same source.
The target in test [12] is T5, Neuromedin-K receptor (Cavia porcellus). The conditions noted are these: HEK293. The source holds these as a separate data set.
The target of test [13] is T3, Substance-K receptor. The experiment in a line: Binding affinity to human NK2 receptor.
For test [14], the target named is T4, Neuromedin-K receptor. The experiment in a line: Agonist activity at guinea pig NK3 receptor expressed in cells assessed as accumulation of [3H]inositol phosphate. The class given is functional, cell-based. In outline:
(§3)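 At 48 h, preincubated 10 min at RT in HBSS/20 mM HEPES pH 7.4 with 8 mM LiCl, then stimulated with [MePhe⁷]NKB (0.1 nM–10 μM) for 45 min at 37 °C. Inositol phosphates were extracted with formic acid, captured on yttrium silicate beads and counted. EC50 and Hill slope were derived.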

The target of test [15] is T1, Neuromedin-K receptor. The experiment in a line: Agonist activity at human NK3 receptor expressed in cells assessed as accumulation of [3H]inositol phosphate. Type of test: functional, cell-based. In short, it runs like this:
as §3

For test [16], the target named is T1, Neuromedin-K receptor. The experiment in a line: Binding affinity to human NK3 receptor.

Structures are written as SMILES. Where a SMILES comes first, the peptide text is derived from it. [ ]: non-standard residue; d: D form. NMeF = CN[C@@H](Cc1ccccc1)C(=O)O

Substance-P receptor, sequence (P25103 whole entry): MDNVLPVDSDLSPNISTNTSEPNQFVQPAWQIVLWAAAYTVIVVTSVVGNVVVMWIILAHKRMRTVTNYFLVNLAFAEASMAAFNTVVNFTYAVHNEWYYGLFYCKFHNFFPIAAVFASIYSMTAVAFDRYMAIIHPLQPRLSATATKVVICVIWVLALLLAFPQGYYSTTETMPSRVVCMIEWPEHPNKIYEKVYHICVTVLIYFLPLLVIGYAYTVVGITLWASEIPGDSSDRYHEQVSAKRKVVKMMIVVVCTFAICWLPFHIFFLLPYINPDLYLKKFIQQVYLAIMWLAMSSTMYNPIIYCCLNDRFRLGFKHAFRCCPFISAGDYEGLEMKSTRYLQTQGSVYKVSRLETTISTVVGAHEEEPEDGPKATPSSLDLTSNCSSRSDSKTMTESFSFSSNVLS

Consider `CC(=O)N(C)C1CCN(CCC(C)(C(=O)N(C)Cc2ccccc2Cl)c2ccc(Cl)c(Cl)c2)CC1` (stereo unspecified), for which the Kb at Neuromedin-K receptor [1] was 18.2 nM; at Neuromedin-K receptor [5], 24 nM. On Neuromedin-K receptor [2], the pA2 (as a rule, the negative logarithm of the molar antagonist concentration that doubles the agonist concentration needed for the same response) stood at 7.53. Also, the Ki (in general, the dissociation constant of the complex between target and ligand, obtained from inhibition or displacement) on Neuromedin-K receptor [3] came to 10.4 nM; at Substance-K receptor [4] it was 953 nM; at Substance-P receptor it was 70.9 nM; at Neuromedin-K receptor [6], 11.9 nM; at Neuromedin-K receptor [7] it was 8 nM.
For `CC(=O)N(C)C1(c2ccccc2)CCN(CCC[C@]2(c3ccc(Cl)c(Cl)c3)CCCN(C(=O)c3ccccc3)C2)CC1` [OSANETANT], the T1/2 in [8] worked out at 31.5 min; in test [10] it was 4.01 min; in test [11] it was 10.1 min; in test [12] it was 10.2 min. Moreover, in test [9], the Kd (commonly the concentration at which binding is half-saturated) came to 0.08 nM.
Take `CSCC[C@H](NC(=O)[C@H](CC(C)C)NC(=O)CNC(=O)[C@H](Cc1ccccc1)N(C)C(=O)[C@H](Cc1ccccc1)NC(=O)[C@H](Cc1ccccc1)NC(=O)[C@H](CC(=O)O)NC(=O)[C@H](Cc1cnc[nH]1)NC(=O)[C@H](CCSC)NC(=O)[C@@H](N)CC(=O)O)C(N)=O` (H-DMHDFF[NMeF]GLM-NH2): the Ki on Substance-K receptor [13] came to 1600 nM; on Neuromedin-K receptor [16], 0.3 nM. Also, the EC50 at Neuromedin-K receptor [14] and at Neuromedin-K receptor [15] was 0.6 nM in each case.
Consider `CC(=O)N(C)C1CCN(CCC(C)(C(=O)N(C)Cc2ccc(F)c(C(F)(F)F)c2)c2ccc(Cl)c(Cl)c2)CC1` (stereo unspecified), for which the Kb on Neuromedin-K receptor [1] is 7.76 nM. Moreover, at Neuromedin-K receptor [2], the pA2 was determined as 7.83. Moreover, the Ki came to 3.1 nM on Neuromedin-K receptor [3]; 515 nM at Substance-K receptor [4]; 152 nM at Substance-P receptor; 2.7 nM on Neuromedin-K receptor [6]; 3.5 nM on Neuromedin-K receptor [7].
On to `CN(Cc1ccc(F)c(C(F)(F)F)c1)C(=O)C(C)(CCN1CCC(N2CCCC2=O)CC1)c1ccc(Cl)c(Cl)c1` (stereo unspecified), for which, on Neuromedin-K receptor [1], the Kb is 8.91 nM. Besides, the pA2 on Neuromedin-K receptor [2] is recorded as 7.96. Moreover, the inhibition constant Ki at Neuromedin-K receptor [3] amounted to 0.8 nM; on Substance-K receptor [4], 109 nM; at Substance-P receptor, 182 nM; at Neuromedin-K receptor [6], 1.8 nM; on Neuromedin-K receptor [7], 1.6 nM.

The values are drawn from ChEMBL document CHEMBL1154606 (J Med Chem, 2009).
